Laboratory results as given in ChEMBL document CHEMBL1154035, “Synthesis, characterization, and anti-melanoma activity of tetra-O-substituted analogs of nordihydroguaiaretic acid” (Bioorg Med Chem Lett, 2009).

Legend:
A-375 [1] = test: Cytotoxicity against human A375 cells assessed as inhibition of RNA synthesis at 50 uM; format: functional; details: values are per cent of control
In short: (§1)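 DNA, RNA and protein synthesis were measured in A375 cells treated at 50 µM, following a previously published method. This concentration was chosen to keep the analogs soluble.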

A-375 [2] = test: Cytotoxicity against human A375 cells assessed as inhibition of protein synthesis at 50 uM; format: functional; details: values are per cent of control; in short: as §1
A-375 [3] = test: Antitumor activity against human A375 cells xenografted in SCID mouse assessed as tumor growth inhibition at 100 mg/kg relative to control; format: functional
In short: (§2)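 %T/C = median treated tumor volume / median control volume × 100, taken when median control volumes were 750–1100 mm³. SCID mice carried sc A375 xenografts and were dosed on days 1, 5 and 9. Tween 80 was the vehicle at 100 and 200 mg/kg and PEG 300 at 300 mg/kg.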

A-375 [4] = test: Antitumor activity against human A375 cells xenografted in SCID mouse assessed as tumor growth inhibition at 200 mg/kg relative to control; format: functional; in short: as §2
A-375 [5] = test: Antitumor activity against human A375 cells xenografted in SCID mouse assessed as tumor growth inhibition at 300 mg/kg relative to control; format: functional; in short: as §2
A-375 [6] = test: Antitumor activity against human A375 cells xenografted in SCID mouse assessed as tumor growth delay at 100 mg/kg; format: functional
In short: (§3)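 Growth delay (T–C, days) compared the median time for treated and control tumors to reach a predetermined volume. The model was sc A375 xenografts in SCID mice dosed on days 1, 5 and 9. Vehicle: Tween 80 at 100 and 200 mg/kg (n = 4), PEG 300 at 300 mg/kg (n = 8).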

A-375 [7] = test: Antitumor activity against human A375 cells xenografted in SCID mouse assessed as tumor growth delay at 300 mg/kg; format: functional; in short: as §3
A-375 [8] = test: Antitumor activity against human A375 cells xenografted in SCID mouse assessed as tumor doubling time at 100 mg/kg; format: functional
In short: (§4)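 Tumor doubling time was taken from the line of best fit on a log(tumor volume) vs time plot while control tumors grew exponentially between 100 and 1000 mm³. Sc A375 xenografts in SCID mice were dosed on days 1, 5 and 9. The vehicle was Tween 80 at 100 and 200 mg/kg and PEG 300 at 300 mg/kg.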

A-375 [9] = test: Antitumor activity against human A375 cells xenografted in SCID mouse assessed as tumor doubling time at 200 mg/kg; format: functional; in short: as §4
A-375 [10] = test: Antitumor activity against human A375 cells xenografted in SCID mouse assessed as tumor doubling time at 300 mg/kg; format: functional; in short: as §4
A-375 [11] = test: Antitumor activity against human A375 cells xenografted in SCID mouse assessed as tumor cell kill at 300 mg/kg; format: functional
In short: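 SCID mice implanted sc in the rear right flank on day 0 with 10 × 10⁶ A375 cells in PBS. Study 2: compound suspended in 100% PEG 300, dosed at 300 mg/kg on days 1, 5 and 9, 8 mice per group; PEG 300 vehicle controls (n = 4). Tumor volume = length × width²/2. Tumor cell kill derived from the tumor growth parameters.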

A-375 [12] = test: Antitumor activity against human A375 cells xenografted in SCID mouse assessed as median tumor volume at 100 mg/kg after 14 days post-xenograft implant; format: functional
In short: (§5)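 A375 melanoma cells (10 × 10⁶ in PBS) implanted sc in the rear right flank of SCID mice on day 0. Compound suspended in 100% Tween 80 and dosed on days 1, 5 and 9; 4 mice/group; controls (n = 4) got Tween 80. Tumors measured several times a week; volume = length × width²/2; median group volume.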

A-375 [13] = test: Antitumor activity against human A375 cells xenografted in SCID mouse assessed as median tumor volume at 100 mg/kg after 28 days post-xenograft implant; format: functional; in short: as §5
A-375 [14] = test: Antitumor activity against human A375 cells xenografted in SCID mouse assessed as median tumor volume at 200 mg/kg after 9 days post-xenograft implant; format: functional; in short: as §5
A-375 [15] = test: Antitumor activity against human A375 cells xenografted in SCID mouse assessed as median tumor volume at 200 mg/kg after 16 days post-xenograft implant; format: functional; in short: as §5
A-375 [16] = test: Antitumor activity against human A375 cells xenografted in SCID mouse assessed as median tumor volume at 200 mg/kg after 19 days post-xenograft implant; format: functional; in short: as §5
A-375 [17] = test: Antitumor activity against human A375 cells xenografted in SCID mouse assessed as median tumor volume at 200 mg/kg after 26 days post-xenograft implant; format: functional; in short: as §5
A-375 [18] = test: Antitumor activity against human A375 cells xenografted in SCID mouse assessed as median tumor volume at 200 mg/kg after 30 days post-xenograft implant; format: functional; in short: as §5
A-375 [19] = test: Antitumor activity against human A375 cells xenografted in SCID mouse assessed as median tumor volume at 200 mg/kg after 33 days post-xenograft implant; format: functional; in short: as §5
A-375 [20] = test: Antitumor activity against human A375 cells xenografted in SCID mouse assessed as median tumor volume at 300 mg/kg after 9 days post-xenograft implant; format: functional
In short: (§6)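 SCID mice given sc A375 cells (10 × 10⁶ in PBS, rear right flank) on day 0. Compound suspended in 100% PEG 300 and dosed on days 1, 5 and 9; 8 mice/group; controls (n = 4) got PEG 300. Tumor volume = length × width²/2 from repeated caliper measurements; median group volume.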

A-375 [21] = test: Antitumor activity against human A375 cells xenografted in SCID mouse assessed as median tumor volume at 300 mg/kg after 18 days post-xenograft implant; format: functional; in short: as §6
A-375 [22] = test: Antitumor activity against human A375 cells xenografted in SCID mouse assessed as median tumor volume at 300 mg/kg after 21 days post-xenograft implant; format: functional; in short: as §6
A-375 [23] = test: Antitumor activity against human A375 cells xenografted in SCID mouse assessed as median tumor volume at 300 mg/kg after 23 days post-xenograft implant; format: functional; in short: as §6
A-375 [24] = test: Antitumor activity against human A375 cells xenografted in SCID mouse assessed as median tumor volume at 300 mg/kg after 26 days post-xenograft implant; format: functional; in short: as §6
Mus musculus = test: Toxicity in SCID mouse xenografted with human A375 cells at 200 mg/kg; format: organism-based, A-375; parameters: dose 200 mg/kg; details: in vivo
In short: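 SCID mice were implanted sc on day 0 with 10 × 10⁶ A375 melanoma cells in phosphate-buffered saline in the rear right flank. Compounds were suspended in 100% Tween 80 and dosed on days 1, 5 and 9, with 4 mice per group. Vehicle controls (n = 4) got 100% Tween 80. General toxicity was judged against control mice.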

| SMILES | residual activity at 50 µM (A-375 [1]) | residual activity at 50 µM (A-375 [2]) | T/C (A-375 [3]) | T/C (A-375 [4]) | T/C (A-375 [5]) | Activity (A-375 [6]) | Activity (A-375 [7]) | Activity (A-375 [8]) | Activity (A-375 [9]) | Activity (A-375 [10]) | LCK (A-375 [11]) | Activity (A-375 [12]) | Activity (A-375 [13]) | Activity (A-375 [14]) | Activity (A-375 [15]) | Activity (A-375 [16]) | Activity (A-375 [17]) | Activity (A-375 [18]) | Activity (A-375 [19]) | Activity (A-375 [20]) | further results |
| --- | --- | --- | --- | --- | --- | --- | --- | --- | --- | --- | --- | --- | --- | --- | --- | --- | --- | --- | --- | --- | --- |
| C[C@H](Cc1ccc2oc(=O)oc2c1)[C@@H](C)Cc1ccc2oc(=O)oc2c1 | 115% | 76% | 21% | 18% | 68% | 3.5 days | 1 days | 7.4 days | 7.4 days | 2.6 days | 0.1 | 90.15 mm3 | 430.61 mm3 | 93.53 mm3 | 63.36 mm3 | 48.68 mm3 | 185.34 mm3 | 463.75 mm3 | 820.68 mm3 | 66.76 mm3 | Activity (A-375 [21]): 261.9 mm3; Activity (A-375 [22]): 746.62 mm3; Activity (A-375 [23]): 964.57 mm3; Activity (A-375 [24]): 2400.46 mm3; Activity (Mus musculus): Non-toxic |
| CC(=O)Oc1ccc(C[C@@H](C)[C@@H](C)Cc2ccc(OC(C)=O)c(OC(C)=O)c2)cc1OC(C)=O | 68% | 81% | 34% | 16% | 44% | 2.5 days | 1 days | 7.4 days | 7.4 days | 2.6 days | 0.1 | 167.15 mm3 | 459.25 mm3 | 104.45 mm3 | 83.57 mm3 | 130.55 mm3 | 170.21 mm3 | 566.45 mm3 | 1337.8 mm3 | 78.64 mm3 | Activity (A-375 [21]): 114.5 mm3; Activity (A-375 [22]): 487.92 mm3; Activity (A-375 [23]): 1103.03 mm3; Activity (A-375 [24]): 1785.76 mm3; Activity (Mus musculus): Non-toxic |
